Assay [1] relates to Pseudomonas aeruginosa. As to the kind of experiment: Antibacterial activity against Pseudomonas aeruginosa RCMB 000102 at 10 mg/ml after 24 hrs by diffusion agar technique. It counts as functional. The conditions noted are these: for zone of inhibition at 10000 µg/mL: RCMB 000102, 24 h, read-out: IZ. The method in brief:
(§1)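 Agar well diffusion: 24 h bacterial culture pellets (approx. 10^4–10^6 CFU/mL) spread on nutrient agar, pH 7.0. Wells (6 mm) loaded with 100 μL sample at 10 mg/mL in DMSO; DMSO control. Incubated 37 °C, 24 h. Inhibition zone (mm, beyond well) measured three times by caliper and averaged; three runs per strain; mean ± SD.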

Assay [2] has as its system Bacillus subtilis. In words: Antibacterial activity against Bacillus subtilis RCMB 000107 at 10 mg/ml after 24 hrs by diffusion agar technique. The assay is classed as functional. The conditions noted are these: for zone of inhibition at 10000 µg/mL: RCMB 000107, 24 h, read-out: IZ. The method, boiled down:
as §1

Assay [3] deals with Aspergillus fumigatus. In words: Antifungal activity against Aspergillus fumigatus RCMB 002003 at 10 mg/ml after 3 to 4 days by agar well diffusion method. The assay is classed as functional. The conditions noted are these: for zone of inhibition at 10000 µg/mL: read-out: IZ. The method, boiled down:
(§2)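 Patient-isolated fungi, purified by single-spore isolation, were grown 3–4 days in Sabouraud dextrose broth to about 10^5 CFU/mL. 0.1 mL was spread on Sabouraud dextrose agar. Wells were sealed at the bottom with 0.8% soft agar and loaded with 100 μL sample (10 mg/mL, DMSO); DMSO was the control. Incubated 30 °C, 3–4 days. Zone read three times by caliper and averaged; mean ± SD.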

Assay [4] has as its system Candida albicans. In words: Antifungal activity against Candida albicans RCMB 005002 at 10 mg/ml after 3 to 4 days by agar well diffusion method. It counts as functional. The conditions noted are these: for zone of inhibition at 10000 µg/mL: read-out: IZ. The method in brief: as §2
Assay [5] concerns Geotrichum candidum. In words: Antifungal activity against Geotrichum candidum RCMB 052006 at 10 mg/ml after 3 to 4 days by agar well diffusion method. The assay is classed as functional. The note with it: for zone of inhibition at 10000 µg/mL: read-out: IZ. The method in brief: as §2
In assay [6] the test system is Syncephalastrum racemosum. In words: Antifungal activity against Syncephalastrum racemosum RCMB 005003 at 10 mg/ml after 3 to 4 days by agar well diffusion method. It counts as functional, organism-based. The method in brief: as §2
The test system of assay [7] is Staphylococcus aureus. As to the kind of experiment: Antibacterial activity against Staphylococcus aureus RCMB 000106 at 10 mg/ml after 24 hrs by diffusion agar technique. It counts as functional. The note with it: for zone of inhibition at 10000 µg/mL: RCMB 000106, 24 h, read-out: IZ. The method in brief:
as §1

The subject of assay [8] is Escherichia coli. As to the kind of experiment: Antibacterial activity against Escherichia coli RCMB 000103 at 10 mg/ml after 24 hrs by diffusion agar technique. The note with it: for zone of inhibition at 10000 µg/mL: RCMB 000103, 24 h, read-out: IZ. The assay is classed as functional. The method, boiled down:
as §1

Activity calls are given as the source filed them. The calls are words filed in the database; no cut-off is given here.

The text below walks through data of ChEMBL document CHEMBL1828592, “Synthesis and anti-microbial activity of some 1- substituted amino-4,6-dimethyl-2-oxo-pyridine-3-carbonitrile derivatives” (2011).

Consider `COc1ccc(-c2cc(-c3cccs3)nc3sc(C(=O)Nn4c(C)cc(C)c(C#N)c4=O)c(N)c23)cc1`, for which the “inhibition zone (IZ)” value in assay [1], in assay [6] and in assay [8] was “inactive” in each case. For the same compound, the zone of inhibition at 10000 µg/mL in assay [2] worked out at 14.2 mm; in assay [3], 11.1 mm; in assay [4], 10 mm; in assay [5], 14 mm; in assay [7] it was 13 mm.

For `Cc1cc(C)n(/N=C/c2cc3ccccc3n3nnnc23)c(=O)c1C#N`, the “inhibition zone (IZ)” value in assay [1] and in assay [6] was “inactive” each time. For the same compound, the zone of inhibition at 10000 µg/mL amounted to 17.3 mm in assay [2]; 11.2 mm in assay [3]; 11.4 mm in assay [4]; 13.4 mm in assay [5]; 18.6 mm in assay [7]; 9.3 mm in assay [8].

Consider `Cc1cc(C)n(NC(=S)Nc2ccccc2)c(=O)c1C#N`, for which the “inhibition zone (IZ)” value in assay [1], in assay [6] and in assay [8] was “inactive” each time. Moreover, the zone of inhibition at 10000 µg/mL in assay [2] is 13.5 mm; in assay [3] it was 10.2 mm; in assay [4] it was 11 mm; in assay [5], 12 mm; in assay [7], 15 mm.

As for `Cc1cc(C)n(/N=C/c2cccs2)c(=O)c1C#N`, the zone of inhibition at 10000 µg/mL in assay [1] was 14 mm; in assay [3] it was 11 mm; in assay [4], 12 mm; in assay [5], 13 mm; in assay [7], 14 mm. Besides, the “inhibition zone (IZ)” value in assay [2], in assay [6] and in assay [8] was “inactive” throughout.

In the case of `Cc1cc(C)n(/N=C/c2cc3ccccc3nc2Cl)c(=O)c1C#N`, the “inhibition zone (IZ)” value in assay [1], in assay [2], in assay [6], in assay [7] and in assay [8] was “inactive” in each case. For the same compound, the zone of inhibition at 10000 µg/mL in assay [3] amounted to 13.3 mm; in assay [4], 10.2 mm; in assay [5] it was 12.4 mm.

With `Cc1cc(C)n(NC(=O)C(=O)CC(=O)c2cc3ccccc3o2)c(=O)c1C#N`, the “inhibition zone (IZ)” value in assay [1], in assay [3], in assay [4], in assay [5] and in assay [6] was “inactive” each time. The zone of inhibition at 10000 µg/mL in assay [2] was determined as 21.8 mm; in assay [7], 20.4 mm; in assay [8], 7.4 mm.

Regarding `Cc1cc(C)n(/N=C/c2ccc(F)cc2)c(=O)c1C#N`, the “inhibition zone (IZ)” value in assay [1], in assay [3], in assay [4], in assay [5], in assay [6] and in assay [8] was “inactive” in each case. Further, the zone of inhibition at 10000 µg/mL in assay [2] was 15.2 mm; in assay [7], 14.9 mm.

In the case of `Cc1cc(C)n(N/C=C(\Nn2c(C)cc(C)c(C#N)c2=O)c2ccccc2)c(=O)c1C#N`, the “inhibition zone (IZ)” value in assay [1] and in assay [6] was “inactive” in each case. Besides, the zone of inhibition at 10000 µg/mL in assay [2] was 13.5 mm; in assay [3] it was 10 mm; in assay [4] it was 11 mm; in assay [5], 12 mm; in assay [7] it was 15 mm; in assay [8], 11.5 mm.

`Cc1cc(C)n(/N=C/c2c(C)nn(-c3ccccc3)c2Cl)c(=O)c1C#N`: the “inhibition zone (IZ)” value in assay [1], in assay [2], in assay [6], in assay [7] and in assay [8] was “inactive” throughout. The figures for the zone of inhibition at 10000 µg/mL in assay [3], in assay [4] and in assay [5] were 10.3 mm, 13.2 mm and 11.5 mm, respectively.

With `Cc1ccc2nc(Cl)c(/C=N/n3c(C)cc(C)c(C#N)c3=O)cc2c1`, the “inhibition zone (IZ)” value in assay [1], in assay [2], in assay [6], in assay [7] and in assay [8] was “inactive” each time. Besides, the zone of inhibition at 10000 µg/mL was 14.5 mm in assay [3], 12.4 mm in assay [4] and 13.2 mm in assay [5].

Turning to `Cc1cc(C)n(N2C(=O)c3ccccc3C2=O)c(=O)c1C#N`, the “inhibition zone (IZ)” value in assay [1] and in assay [6] was “inactive” throughout. Also, the zone of inhibition at 10000 µg/mL in assay [2] is 25.4 mm; in assay [3] it was 19.2 mm; in assay [4], 18.2 mm; in assay [5], 21.4 mm; in assay [7], 24.4 mm; in assay [8], 10.8 mm.

With `Cc1cc(C)n(/N=C/c2cn(-c3ccccc3)nc2-c2cc3ccccc3o2)c(=O)c1C#N`, the “inhibition zone (IZ)” value in assay [1] and in assay [6] was “inactive” in each case. Moreover, the zone of inhibition at 10000 µg/mL in assay [2] stood at 23.2 mm; in assay [3], 14.2 mm; in assay [4] it was 15.5 mm; in assay [5], 16.5 mm; in assay [7], 21.2 mm; in assay [8], 11.5 mm.

`Cc1cc(C)n(NC(=O)Nc2ccccc2)c(=O)c1C#N`: the “inhibition zone (IZ)” value in assay [1] and in assay [6] was “inactive” in each case. Further, the zone of inhibition at 10000 µg/mL stood at 10.4 mm in assay [2]; 9.2 mm in assay [3]; 7.4 mm in assay [4]; 10.4 mm in assay [5]; 7.2 mm in assay [7]; 11.4 mm in assay [8].

As to `Cc1ccc2c(c1)cc(/C=N/n1c(C)cc(C)c(C#N)c1=O)c1nnnn12`, the “inhibition zone (IZ)” value in assay [1] and in assay [6] was “inactive” in each case. Further, the zone of inhibition at 10000 µg/mL was 24.3 mm in assay [2]; 15.2 mm in assay [3]; 15.4 mm in assay [4]; 18.4 mm in assay [5]; 23.2 mm in assay [7]; 11.2 mm in assay [8].

Consider `Cc1cc(C)n(N)c(=O)c1C#N`, for which the zone of inhibition at 10000 µg/mL turned out to be 21.4 mm in assay [1], 17 mm in assay [2], 14 mm in assay [7] and 22.8 mm in assay [8]. For the same compound, the “inhibition zone (IZ)” value in assay [3], in assay [4], in assay [5] and in assay [6] was “inactive” in each case.
